Sampled rows, rich in hits. Any-hit rate of the full collection: about 2.3%.
LMPTP block: LMPTP phosphatase inhibitors, primary screen, biochemical, fluorescence intensity, uHTS; Low molecular weight phosphotyrosine protein phosphatase (Homo sapiens), P24666; recombinant LMPTP-A, OMFP fluorogenic substrate; inhibition, % at 20 µM; 360,000 tested, 0.22% active; AID 651560, 2012;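 active = compounds that cut the enzyme signal by at least half of the control window in the single-dose screen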
Target sequence (P24666 whole entry, looked up): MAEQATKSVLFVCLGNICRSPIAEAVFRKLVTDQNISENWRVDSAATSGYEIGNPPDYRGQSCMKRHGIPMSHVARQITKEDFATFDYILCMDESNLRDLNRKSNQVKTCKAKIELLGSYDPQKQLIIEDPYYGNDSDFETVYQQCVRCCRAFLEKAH
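test system = LMPTP-A | amount = 0.625 nM LMPTP-A final | reagent = fluorogenic phosphatase substrate OMFP at 400 µM final | incubation = 50 min at room temperature | benchmarks = no-enzyme low control, uninhibited high control | medium = Bis-Tris pH 6.0, DTT, detergent | signal = fluorescence intensity of OMFP turnover product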
DNMT1 inh: human DNMT1 methyltransferase inhibitors, primary screen, biochemical, molecular beacon, fluorescence, HinP1I cleavage, uHTS; DNA (cytosine-5)-methyltransferase 1 (Homo sapiens), P26358; 360,000 tested, 0.83% active; inhibition (reported as % activation of signal), % at 10 µM; AID 588458, 2011; in the data active = inhibition above about 50%
STEP block: STEP phosphatase inhibitors, primary screen, biochemical, fluorescence intensity, uHTS | Tyrosine-protein phosphatase non-receptor type 5 (Homo sapiens), P54829 | recombinant STEP, OMFP fluorogenic substrate | inhibition, % at 20 µM | 360,000 tested, 0.25% active | AID 588621, 2011;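 active = inhibition at 20 µM, scaled per plate between control wells, above about 37%, limit read from the data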
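Assay system: isolated STEP enzyme / Timing: 20 min at room temperature, dark / Doses: 20 µM, 1% DMSO / Technique: fluorescence intensity, excitation 480 nm, emission 540 nm / Reagent: fluorogenic phosphatase substrate OMFP at 25 µM final / Measure: percent inhibition scaled to no-enzyme and uninhibited-enzyme controls, plate-pattern corrected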
Rpn11 inh: Rpn11 (PSMD14) deubiquitinase inhibitors, primary screen, biochemical, fluorescence polarization, uHTS; inhibition, % at 20 µM; human 26S proteasome, Ub4-pepOG fluorescence polarization; 20S core pre-blocked with epoxomicin; 360,000 tested, 0.59% active; AID 588493, 2011; 26S proteasome non-ATPase regulatory subunit 14 (Homo sapiens), O00487;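 active = inhibition at 20 µM, scaled to each plate's controls, above about 33%, limit read from the data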
Target sequence (O00487 whole entry, looked up): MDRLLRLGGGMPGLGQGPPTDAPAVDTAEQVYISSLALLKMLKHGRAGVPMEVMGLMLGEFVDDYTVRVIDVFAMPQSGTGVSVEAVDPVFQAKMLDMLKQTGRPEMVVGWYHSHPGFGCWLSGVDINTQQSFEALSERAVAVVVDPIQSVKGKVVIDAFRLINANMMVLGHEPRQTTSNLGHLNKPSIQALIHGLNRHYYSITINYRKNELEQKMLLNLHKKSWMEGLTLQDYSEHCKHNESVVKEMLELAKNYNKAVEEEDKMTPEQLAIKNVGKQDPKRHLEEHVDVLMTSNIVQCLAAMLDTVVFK
Scp1 inh: Scp-1 phosphatase inhibitors, primary screen, biochemical, colorimetric, uHTS. Carboxy-terminal domain RNA polymerase II polypeptide A small phosphatase 1 (Homo …. Recombinant Scp1, phosphopeptide, malachite green phosphate absorbance. inhibition, % at 20 µM. 340,000 tested, 0.88% active. AID 493091, 2011;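 active = inhibition above about 50% at 20 µM, limit read from the data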
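Material: truncated SCP-1 phosphatase (76-261aa) / Buffer or medium: 50 mM Tris acetate pH 5.5, 0.005% Tween-20, 10 mM MgCl2 / Compound dosing: one concentration, 20 µM, with 1.0% DMSO / Incubation: 45 min room-temperature reaction, 5 min colour, 30 min stabiliser / Detection: colorimetric free-phosphate detection, absorbance 630 nm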
SUMO1-SIM PPI: modulators of SUMO1 protein-protein interactions, primary screen, biochemical, uHTS | SUMO1 binding to a labelled peptide, TR-FRET, 1 h | 360,000 tested, 0.33% active | AID 602429, 2012 | inhibition, % at 20 µM; in the data active = inhibition above about 37%
Target sequence (P63165 whole entry, looked up): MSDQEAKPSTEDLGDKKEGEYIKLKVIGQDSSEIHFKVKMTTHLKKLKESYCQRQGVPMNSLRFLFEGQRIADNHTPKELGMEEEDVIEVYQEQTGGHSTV
Beacon interf DR: spectral interference with molecular beacon fluorescence, dose response, artefact control for DNMT1 inhibitor project, biochemical, fluorescent molecular beacon; shares compounds with DNMT1 inh; spectral interference counter-screen; IC50, µM; 200 tested, under 10 active; AID 602382, 2012; call rule not given here
DNMT1 inh conf: DNMT1 methyltransferase inhibitor retest, confirmation, biochemical, molecular beacon, fluorescence, single concentration; shares compounds with DNMT1 inh; DNMT1 molecular beacon HinP1I cleavage; inhibition, % at 10 µM; 2,300 tested, 8% active;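 active = average inhibition of at least 30% in the single-concentration confirmation test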
DNMT1 interf: counter-screen for DNMT1 inhibitors: spectral interference; shares compounds with DNMT1 inh; DNMT1 molecular beacon spectral interference counterscreen, fluorescence 485/520; activation (fluorescence interference), % at 10 µM; 2,300 tested, 1% active; AID 602387;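 active = activation of at least 30% at 10 µM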;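 also: DNMT1 catalytic domain with a HinP1I cleavage step and a FAM/dabcyl DNA beacon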
Rpn11 confirm: Rpn11 (PSMD14) deubiquitinase inhibitors, confirmation, biochemical, fluorescence polarization, single concentration. shares compounds with Rpn11 inh. purified human 26S proteasome, Ub4-pepOG fluorescence polarization; proteasome pretreated with epoxomicin. inhibition, % at 20 µM. 1,900 tested, 29% active. AID 602318, 2012
MMP-2 inh: MMP-2 enzyme inhibition, confirmation, counter-screen for RPN11 inhibitor project, biochemical, fluorescence, single concentration; 1,900 tested, 4% active; recombinant MMP-2, FRET peptide cleavage fluorescence; AID 602330, 2012; shares compounds with Rpn11 inh; inhibition, % at 20 µM;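 also: human MMP-2 activated beforehand with APMA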
Thrombin inh: bovine thrombin protease inhibition, confirmation, counter-screen for Rpn11 inhibitor project, biochemical, fluorescence polarization, single concentration | shares compounds with Rpn11 inh | bovine thrombin cleavage of Ub4-pepOG | inhibition, % at 20 µM | 1,900 tested, 13% active | AID 602333, 2012;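 active = mean inhibition at least 40% at 20 µM, or signal 3 deviations below plate average, so some actives read negative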
Large screens that a line does not name were inactive (follow-up assays come after a bar, where shown). Rule as the data show it, unless noted: active = inhibition above about 40%; inactive = the rest.

O=C(OCC(=O)N1CCCC1=O)c1nc(Cl)c(Cl)c(Cl)c1Cl	none
C=CCOC(=O)c1cc(-c2ccc(/C=C3\C(=O)NC(=O)C(C#N)=C3C)o2)ccc1Cl	DNMT1 inh 105, Rpn11 inh 58, Scp1 inh 87, SUMO1-SIM PPI 43 | Beacon interf DR inactive | DNMT1 inh conf 97 | DNMT1 interf inactive | Rpn11 confirm inactive | MMP-2 inh inactive | Thrombin inh inactive
CCn1nnnc1NCc1ccc(N2CCCC2)cc1	LMPTP block 60, DNMT1 inh 82, Rpn11 inh 59 | DNMT1 inh conf inactive | DNMT1 interf inactive | Rpn11 confirm inactive | MMP-2 inh inactive | Thrombin inh inactive
COC(=O)c1ccc(CN(C)S(=O)(=O)c2cccs2)cc1	none
O=C(CN1C(=O)NC2(CCCCCCC2)C1=O)Nc1cccc(Br)c1	none
O=C(NC1CCCCC1)c1cc(N2C(=O)CCC2=O)ccc1Cl	none
Cc1ccc(C(=O)OCc2nc3ccsc3c(=O)[nH]2)o1	none
CCCn1c(SCc2nc3sc(C)c(C)c3c(=O)[nH]2)nc2ccccc2c1=O	DNMT1 inh 54, Rpn11 inh 41 | DNMT1 inh conf inactive | DNMT1 interf inactive | Rpn11 confirm inactive | MMP-2 inh inactive | Thrombin inh inactive
COc1ccccc1/C=C/CN1CCSCC1	none
CCOCCCn1c(=S)[nH]c2cc3c(cc2c1=O)OCO3	none
CCc1nc2ccc(C(=O)NCCCN3CCCC3=O)cn2c1N(C)C(=O)c1cccc(OC)c1	none (no result: Scp1 inh)
O=C(Nc1nc2nccc(-c3ccccc3)n2n1)c1ccccc1	none
Cc1ccc2oc(=O)c3cc(C(=O)NCCN4CCN(C)CC4)sc3c2c1	none
O=C(/C=C/c1ccc(Br)cc1)NC(=S)Nc1ccc(S(=O)(=O)Nc2nccs2)cc1	DNMT1 inh 86, Rpn11 inh 129, SUMO1-SIM PPI 94 | Beacon interf DR inactive | DNMT1 inh conf 67 | DNMT1 interf inactive | Rpn11 confirm inactive | MMP-2 inh inactive | Thrombin inh inactive
COc1ccc(CCn2c(O)cc3nn(-c4nc5ccccc5s4)c(=O)c-3c2C)cc1	LMPTP block 53, DNMT1 inh 79, Rpn11 inh 55, Scp1 inh 62 | DNMT1 inh conf inactive | DNMT1 interf 44 | Rpn11 confirm inactive | MMP-2 inh inactive | Thrombin inh inactive
COc1ccc(-c2csc(NC(=O)CSc3nc(C)cs3)n2)cc1	none
O=[N+]([O-])c1ccc(C(=S)N2CCCC2)cc1	none
CCOC(=O)c1sc(NC(=O)CSc2nnc(-c3ccco3)n2CC)c(C(=O)OCC)c1C	none
Cc1ccc(-n2cccc2/C=C2/C(=N)N3C(=NC2=O)SN=C3S(C)(=O)=O)cc1Cl	DNMT1 inh 84, Rpn11 inh 168 | Beacon interf DR inactive | DNMT1 inh conf 37 | DNMT1 interf inactive | Rpn11 confirm 160 | MMP-2 inh inactive | Thrombin inh 109
CCOc1cc(/C=C(\C#N)C(=O)Nc2cccc(C(=O)O)c2)ccc1OCc1ccc(Br)cc1	DNMT1 inh 89, STEP block 96, Rpn11 inh 107, SUMO1-SIM PPI 82 | Beacon interf DR inactive | DNMT1 inh conf 104 | DNMT1 interf inactive | Rpn11 confirm inactive | MMP-2 inh inactive | Thrombin inh inactive
Cc1cccc(OCC(=O)NNC(=O)c2ccc([N+](=O)[O-])cc2)c1	none
COc1ccc(S(=O)(=O)N2CCN(C(=O)C3COc4ccccc4O3)CC2)cc1 (centres undefined)	LMPTP block 56, DNMT1 inh 95, Rpn11 inh 86, Scp1 inh 64 | Beacon interf DR inactive | DNMT1 inh conf 54 | DNMT1 interf inactive | Rpn11 confirm 65 | MMP-2 inh inactive | Thrombin inh 58
Cc1ccc2oc(=O)c3cc(C(=O)NCCCN4CCCCCC4)sc3c2c1	DNMT1 inh 67, Rpn11 inh 56 | DNMT1 inh conf inactive | DNMT1 interf inactive | Rpn11 confirm inactive | MMP-2 inh inactive | Thrombin inh inactive
CCOc1ccc(C(c2c(C)[nH][nH]c2=O)c2c(C)[nH][nH]c2=O)cc1OC	none
Cc1cc(C)c2c(N)c3cccc(C)c3nc2n1	DNMT1 inh 73, Rpn11 inh 67 | Beacon interf DR inactive | DNMT1 inh conf 40 | DNMT1 interf inactive | Rpn11 confirm 54 | MMP-2 inh inactive | Thrombin inh inactive
CCS(=O)(=O)C1=NN2C(=N)/C(=C\c3ccc(SCc4ccco4)o3)C(=O)N=C2S1	DNMT1 inh 99, Rpn11 inh active, Scp1 inh 77, SUMO1-SIM PPI 50 | Beacon interf DR inactive | DNMT1 inh conf 50 | DNMT1 interf inactive | Rpn11 confirm 122 | MMP-2 inh inactive | Thrombin inh 49
CCCc1c(C)[nH]c2ccc(C(=O)O)cc2c1=S	DNMT1 inh 93, Rpn11 inh 98, SUMO1-SIM PPI 96 | DNMT1 inh conf inactive | DNMT1 interf inactive | Rpn11 confirm 74 | MMP-2 inh inactive | Thrombin inh inactive

Source: PubChem BioAssay (Sanford-Burnham Center for Chemical Genomics)
